High-throughput results from PubChem.
Compounds with a hit are over-represented: about 2% of the library has one in this group of screens.
SUMO1 PPI mod: modulators of human SUMO1-mediated protein-protein interactions | AID 602429 | inhibition, % at 20 µM | SUMO1 binding to a labelled peptide, TR-FRET, 1 h | 360,000 tested, 0.33% active; in the data active means inhibition above about 37%
Target sequence (P63165 whole entry, looked up): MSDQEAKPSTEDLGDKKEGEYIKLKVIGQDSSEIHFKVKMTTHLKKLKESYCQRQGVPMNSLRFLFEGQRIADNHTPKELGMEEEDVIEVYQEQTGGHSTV
STEP block: blocks human striatal-enriched tyrosine phosphatase. recombinant STEP, OMFP fluorogenic substrate, fluorescence. inhibition, % at 20 µM. AID 588621. 360,000 tested, 0.25% active;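 active means inhibition at 20 µM, scaled per plate between control wells, above about 37%, limit read from the data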
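System: STEP phosphatase, cell-free reaction; Buffer or medium: Bis-Tris pH 6.0 buffer with DTT, detergent; Incubation: 20 min at room temperature, dark; Measured by: fluorescence, 480/540 nm.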
Scp1 inh: blocks human Scp-1 phosphatase activity | inhibition, % at 20 µM | 340,000 tested, 0.88% active | Q9GZU7 | AID 493091 | Recombinant Scp1, phosphopeptide, malachite green phosphate absorbance;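 active means inhibition above about 50% at 20 µM, limit read from the data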
Target sequence (Q9GZU7 76-261 limits assumed): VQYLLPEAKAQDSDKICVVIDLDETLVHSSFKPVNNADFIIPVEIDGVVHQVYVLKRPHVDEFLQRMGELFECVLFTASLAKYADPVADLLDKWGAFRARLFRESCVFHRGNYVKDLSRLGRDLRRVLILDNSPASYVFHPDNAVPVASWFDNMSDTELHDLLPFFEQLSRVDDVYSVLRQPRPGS
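System: truncated SCP-1 phosphatase (76-261aa); medium: Tris acetate buffer pH 5.5 with MgCl2 and Tween-20; incubation: 45 min room-temperature reaction, 5 min colour, 30 min stabiliser; compound: single 20 µM dose, 1% DMSO; reagent: Phosphorylated 17-residue peptide substrate; read-out: % inhibition at 20 µM; technique: colorimetric free-phosphate detection, absorbance 630 nm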
DNMT1 block: inhibitors of human DNMT1. P26358. DNMT1 molecular beacon, Hinp1I cleavage, fluorescence. inhibition (reported as % activation of signal), % at 10 µM. 360,000 tested, 0.83% active; in the data active means inhibition above about 50%
LMPTP block: blocks human LMPTP phosphatase. recombinant LMPTP-A, OMFP fluorogenic substrate, fluorescence intensity. inhibition, % at 20 µM. 360,000 tested, 0.22% active. AID 651560;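 active means compounds that cut the enzyme signal by at least half of the control window in the single-dose screen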
Target sequence (P24666 whole entry, looked up): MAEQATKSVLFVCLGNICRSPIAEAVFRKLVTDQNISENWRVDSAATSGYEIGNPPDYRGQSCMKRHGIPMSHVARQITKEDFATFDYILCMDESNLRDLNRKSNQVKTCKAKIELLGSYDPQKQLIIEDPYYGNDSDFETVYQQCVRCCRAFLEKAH
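test system = LMPTP-A | amount = 0.625 nM LMPTP-A final | reagent = fluorogenic phosphatase substrate OMFP at 400 µM final | incubation = 50 min at room temperature | benchmarks = no-enzyme low control, uninhibited high control | medium = Bis-Tris pH 6.0, DTT, detergent | signal = fluorescence intensity of OMFP turnover product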
CSN deneddyl inh: blocks human CSN-mediated cullin deneddylation. Q92905. Purified CSN, SCF-Nedd8-OG deneddylation, fluorescence polarization. inhibition, % at 12.5 µM. 360,000 tested, 0.38% active. AID 651999;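 active means pattern-corrected inhibition above about 35%, with an unprinted fluorescence ratio check between 0.5 and 1.5, limit read from the data, passing the limit was not always enough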
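Test system: purified human Csn5 enzyme expressed in HEK293T cells. Amount: 0.24 nM enzyme. Reagent: SCFSkp2-Nedd8OG substrate at 10 nM final. Schedule: 90 min incubation of compound, enzyme and substrate at room temperature. Detection: fluorescence polarization. Read-out: % inhibition of substrate cleavage by Csn5.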
Scp1 confirm: confirmation of human Scp-1 phosphatase inhibitors; shares compounds with Scp1 inh; recombinant SCP-1 catalytic domain, phosphate release, malachite green absorbance; inhibition, % at 20 µM; 2,500 tested, 61% active; AID 540281
MG interference: colorimetric interference in Scp-1 counter-screen; shares compounds with Scp1 inh; Colorimetric interference counterscreen, malachite green absorbance 630 nm; apparent inhibition (interference), % at 20 µM; 2,500 tested, under 10 active; AID 540313;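 further: compounds added after enzyme reaction finished so only phosphate colour detection is probed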
Scp-1 Tm shift: binds human Scp-1, shifting its melting temperature | shares compounds with Scp1 inh | Recombinant SCP1, Sypro Orange thermal shift Tm | thermal shift relative to vanadate control, % at 40 µM | 1,500 tested, 25% active;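 active means substances whose mean melting-temperature shift, as a percentage of the reference inhibitor's shift, reaches about 5.3%, limit read from the data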
Large screens that a line does not name were inactive (follow-up assays come after a bar, where shown).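 How the source made its calls, unless noted: active means inhibition of at least 30% at 20 µM; inactive means the rest.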

Cc1cc(C(=O)COC(=O)c2ccccc2O)c(C)n1CC1CCCO1 (stereo not drawn)	none
CCC1(c2ccccc2)NC(=O)N(CC(=O)NNC(=O)COc2ccc(Cl)cc2C)C1=O (stereo not drawn)	none | Scp1 confirm inactive | MG interference inactive
O=C(Nc1cc2c(cc1C(=O)O)OCCCO2)c1ccc(F)cc1F	none
O=C(NCc1cccnc1)c1cccc(S(=O)(=O)N2CCOCC2)c1	Scp1 inh 63.6 | Scp1 confirm inactive | MG interference inactive
CCc1nnc(NC(=O)c2ccc(OC)cc2)s1	none
CC(=O)Nc1ccc(S(=O)(=O)Nc2nc3ccccc3nc2Nc2cccc(O)c2)cc1	none
Cc1cccc(C)c1NC(=O)NC1(C(=O)N2CCN3CCCC3C2)CCCCC1 (stereo not drawn)	Scp1 inh 70.3 | Scp1 confirm inactive | MG interference inactive
O=C1NCCCC2c3c(cc(Br)c(O)c3Br)OC12N1CCCCC1 (stereo not drawn)	Scp1 inh 57 | Scp1 confirm inactive | MG interference inactive
O=C1CC(c2ccc(S(=O)(=O)Nc3cc(C(F)(F)F)cc(C(F)(F)F)c3)cc2)CN1 (stereo not drawn)	none | Scp1 confirm inactive | MG interference inactive
O=C(NC(=O)c1ccccc1O)c1ccc(C(F)(F)F)cc1	Scp1 inh 83 | Scp1 confirm 68 | MG interference inactive | Scp-1 Tm shift inactive
O=C(NC(=S)N1CCN(c2ccccn2)CC1)c1ccco1	none
CC(C)C[C@@H](CO)N1CCN(Cc2cccnc2)CCC1=O	none
Cc1c(C(=O)O)sc2nc(CSc3ncc(C(F)(F)F)cc3Cl)[nH]c(=O)c12	Scp1 inh 97 | Scp1 confirm 49 | MG interference inactive | Scp-1 Tm shift inactive
O=C(Nc1cccnc1Cl)c1ccc(=O)oc1	Scp1 inh 53 | Scp1 confirm 43 | MG interference inactive | Scp-1 Tm shift 6.5
Cc1cc(C(=O)OCC(=O)Nc2ccccc2[N+](=O)[O-])c2ccccc2n1	none
CCN(CC)S(=O)(=O)c1cccc(C(=O)Nc2ccc(S(=O)(=O)NC3=NCCCCC3)cc2)c1	Scp1 inh 56 | Scp1 confirm inactive | MG interference inactive
Cc1cc(C)c(C)c(OCCn2ccnc2)c1	none
CS(=O)(=O)Nc1cc2c3c(c1)CCC(=O)N3CCC2	none
O=C(O)[C@H]1Cc2ccccc2CN1S(=O)(=O)c1ccc(F)cc1	none
CCOC(=O)C1=C(C)N=c2s/c(=C\c3ccc(C(=O)O)cc3)c(=O)n2C1c1ccc(OC)cc1OC (stereo not drawn)	Scp1 inh 73.1 | Scp1 confirm 72.0 | MG interference inactive | Scp-1 Tm shift 6.9
Cc1ccc(C)c(OCCn2ccnc2)c1	Scp1 inh 59 | Scp1 confirm 39 | MG interference inactive | Scp-1 Tm shift inactive
O=C1NN(c2ccccc2)C(=O)/C1=C\c1ccccc1OCC(=O)N1CCOCC1	none
COc1cc(CC(NC(C)=O)C(=O)NC2CCN(C(=O)Nc3ccc(C)cc3)CC2)cc(OC)c1 (stereo not drawn)	none
O=C(COC(=O)c1ccccc1Cl)Nc1cccc(S(=O)(=O)N2CCCCC2)c1	none (no result: Scp1 inh)
Cc1ccc2c(CC(=O)NCC3(N4CCOCC4)CCCCC3)coc2c1C	none
CCOC(=O)/C=C1\CC(C(=O)OCC)Oc2c(OC)cccc21 (stereo not drawn)	Scp1 inh 103 | Scp1 confirm 67 | MG interference inactive | Scp-1 Tm shift inactive
N#C/C(=C\c1ccc(/C=C(/C#N)c2nn(CCO)c(N)c2C#N)cc1)c1nn(CCO)c(N)c1C#N	SUMO1 PPI mod 60, Scp1 inh 68 | Scp1 confirm inactive | MG interference inactive
Cc1c(NC(=O)CC2NC(=O)NC2=O)c(=O)n(-c2ccccc2)n1C (stereo not drawn)	none (no result: SUMO1 PPI mod, STEP block, Scp1 inh, DNMT1 block, LMPTP block, CSN deneddyl inh) | Scp1 confirm inactive | MG interference inactive
Cc1onc(-c2c(F)cccc2Cl)c1C(=O)NCCN1CCNC1=O	none | Scp1 confirm inactive | MG interference inactive
CC(C)(C)C1CCC(=O)N(CCC#N)CC1 (stereo not drawn)	none
Cc1cccc(CN(CC(=O)N/N=C/c2ccco2)S(=O)(=O)c2ccc(Cl)cc2)c1	Scp1 inh 58 | Scp1 confirm 48 | MG interference inactive | Scp-1 Tm shift inactive
COC(=O)C1=C(C(=O)OC)C(C(=O)OC)N2C=CC=CC2=C1C(=O)OC (stereo not drawn)	none (no result: Scp1 inh)
O=C(N/N=C/c1ccc([N+](=O)[O-])cc1)c1cccs1	Scp1 inh 59.6 | Scp1 confirm 53.2 | MG interference inactive | Scp-1 Tm shift inactive
Cc1cc(OCC(=O)NC(Cc2c[nH]c3ccc(O)cc23)C(=O)O)c2c(C)c(C)c(=O)oc2c1 (stereo not drawn)	none
C[C@@H]1CC=C[C@@H]2[C@H]1C(=O)N(Cc1ccccc1)[C@H]2c1cccc(C#Cc2ccccc2)c1	Scp1 inh 70 | Scp1 confirm 42 | MG interference inactive | Scp-1 Tm shift inactive
Cc1ccc(S(=O)(=O)CCC(=O)Nc2ccccc2Br)cc1	none
O=C(Nc1cc(S(=O)(=O)Nc2ccc(Cl)cc2)ccc1O)c1ccc(S(=O)(=O)N2CCCCCC2)cc1	Scp1 inh 81 | Scp1 confirm 77 | MG interference inactive | Scp-1 Tm shift 9.9
CC1=CC(C)C(C(=O)O)C(C(=O)O)C1 (stereo not drawn)	none
NS(=O)(=O)c1ccc(CCNC(=O)Cc2ccc(S(=O)(=O)N3CCCC3)s2)cc1	Scp1 inh 76 | Scp1 confirm 74 | MG interference inactive | Scp-1 Tm shift inactive
CCOC(=O)/C=C1\CN(Cc2cc(OC)c(OC)c(OC)c2)S(=O)(=O)c2ccc(C(F)(F)F)cc21	Scp1 inh 88 | Scp1 confirm 57 | MG interference inactive | Scp-1 Tm shift inactive
CCOc1ccc(C(=O)N/N=C/c2cc(Cl)ccc2[N+](=O)[O-])cc1	Scp1 inh 103 | Scp1 confirm 48 | MG interference inactive | Scp-1 Tm shift inactive
c1coc(-c2nn3c(-c4ccco4)nnc3s2)c1	none
CC(C)C(OC(=O)CN1C(=O)c2ccccc2C1=O)C(=O)NC1CCCCC1 (stereo not drawn)	none
Nc1ccc(-c2ccc(N)c(C(=O)O)c2)cc1C(=O)O	Scp1 inh 54.9 | Scp1 confirm inactive | MG interference inactive
CN(CC1CCOCC1)C(=O)CC1C(=O)NCCN1Cc1ccccc1F (stereo not drawn)	none
O=C(CSc1ncn(-c2ccccc2)n1)Nc1nc2ccccc2s1	none
